The values below come from ChEMBL document CHEMBL3243970, “Synthesis and biological activity of some derivatives of thiochroman-4-one and tetrahydrothiapyran-4-one” (1977).

Calls of active or inactive are those of the source. The calls are words filed in the database; no cut-off is given here.

The test system of experiment [1] is Pseudomonas fluorescens. The experiment in a line: Antimicrobial activity against Pseudomonas fluorescens assessed as growth inhibition at 91 ug/ml after 24 hrs by spectrophotometry. The format is functional. Conditions: read-out: GI.
In experiment [2] the test system is Bacillus subtilis. The experiment in a line: Antimicrobial activity against Bacillus subtilis assessed as growth inhibition at 91 ug/ml after 24 hrs by spectrophotometry. Format: functional. Conditions: read-out: GI. The method in brief: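 Primary screen of Bacillus subtilis growth in the presence of test compound at 91 µg/mL.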
The test system of experiment [3] is KB. The experiment in a line: Cytotoxicity against human KB cells assessed as growth inhibition at 50 ug/ml after 24 hrs by crystal violet staining method. Format: functional. Conditions: read-out: GI.
Experiment [4] has as its system L1210 (Mus musculus). The experiment in a line: Potentiation of actinomycin D-induced antitumor activity against mouse L1210 cells allografted in BDF1 mouse administered ip on days 2 to 6 post challenge relative to control.
Experiment [5] deals with Pseudomonas fluorescens. The experiment in a line: Antimicrobial activity against Pseudomonas fluorescens assessed as growth inhibition at 75 ug/ml after 24 hrs by spectrophotometry. Format: functional. Conditions: read-out: GI.
Experiment [6] concerns L1210 (Mus musculus). The experiment in a line: Potentiation of mitomycin C-induced antitumor activity against mouse L1210 cells allografted in BDF1 mouse administered ip on days 2 to 6 post challenge relative to control.
Experiment [7] deals with Bacillus subtilis. The experiment in a line: Antimicrobial activity against Bacillus subtilis assessed as growth inhibition at 75 ug/ml after 24 hrs by spectrophotometry. Format: functional. Conditions: read-out: GI.
The subject of experiment [8] is KB. The experiment in a line: Cytotoxicity against human KB cells assessed as growth inhibition at 12.5 ug/ml after 24 hrs by crystal violet staining method. Format: functional. Conditions: read-out: GI.
Experiment [9] deals with Bacillus subtilis. The experiment in a line: Antimicrobial activity against Bacillus subtilis assessed as growth inhibition after 24 hrs by spectrophotometry. The format is functional, organism-based.
In experiment [10] the test system is KB. The experiment in a line: Cytotoxicity against human KB cells assessed as growth inhibition after 24 hrs by crystal violet staining method. Format: functional, cell-based.
Experiment [11] has as its system Pseudomonas fluorescens. The experiment in a line: Antimicrobial activity against Pseudomonas fluorescens assessed as growth inhibition after 24 hrs by spectrophotometry. Format: functional, organism-based.

Take `c1ccc2c(c1)SCc1cnoc1-2`: the inhibition of growth at 91 µg/mL was determined as 0% in the experiment with Pseudomonas fluorescens [1] and 100% with Bacillus subtilis [2]. Moreover, the inhibition of growth at 50 µg/mL in the experiment with KB [3] is 100%.

Consider `O=C1NN=C2CCSCC12` (centres undefined), for which the inhibition of growth at 91 µg/mL in the experiment on Pseudomonas fluorescens [1] and in the experiment with Bacillus subtilis [2] was 0% throughout.

Take `c1ccc2c(c1)SCc1cn[nH]c1-2`: the result in the experiment with L1210 (Mus musculus) [4] was inactive. The inhibition of growth at 75 µg/mL is 0% in the experiment with Pseudomonas fluorescens [5] and 100% in the experiment with Bacillus subtilis [7]. For the same compound, in the experiment with L1210 (Mus musculus) [6], the T/C (in general, the ratio of treated to control) was found to be 10%. Moreover, the inhibition of growth at 12.5 µg/mL in the experiment with KB [8] stood at 28%.

For the compound `O=S1(=O)Cc2c[n+]([O-])n(-c3ccccc3)c2-c2ccccc21`, the inhibition of growth at 91 µg/mL in the experiment on Pseudomonas fluorescens [1] and in the experiment on Bacillus subtilis [2] was 0% throughout.

On to `O=S1(=O)Cc2cnoc2-c2ccccc21`, for which, in the experiment with Bacillus subtilis [2], the inhibition of growth at 91 µg/mL came to 0%.

Consider `c1ccc(-n2ncc3c2-c2ccccc2SC3)cc1`, for which the “growth inhibition (GI)” value with Bacillus subtilis [9], with KB [10] and with Pseudomonas fluorescens [11] was “inactive” in each case.

As to `O=c1[nH]n(-c2ccccc2)c2c1CSCC2`, the inhibition of growth at 91 µg/mL in the experiment with Pseudomonas fluorescens [1] and in the experiment on Bacillus subtilis [2] was 0% throughout.

Regarding `O=C1CCS(=O)(=O)c2ccccc21`, the figures for the inhibition of growth at 91 µg/mL in the experiment on Pseudomonas fluorescens [1] and with Bacillus subtilis [2] were 0% and 100%, respectively. Also, in the experiment with KB [3], the inhibition of growth at 50 µg/mL was 17%.

As to `c1n[nH]c2c1CSCC2`, the inhibition of growth at 91 µg/mL in the experiment with Pseudomonas fluorescens [1] and with Bacillus subtilis [2] was 0% throughout.

On to `O=S1(=O)Cc2cn[nH]c2-c2ccccc21`, for which the inhibition of growth at 91 µg/mL in the experiment with Bacillus subtilis [2] came to 0%.
